Reference: ChEMBL document CHEMBL1151448, “Comparative antianaerobic activities of doripenem determined by MIC and time-kill analysis” (2008)
Values after ≈ are worked out from the molar mass of the structure shown. Active and inactive are the calls of the source. No cut-off for these calls is given here.

What was measured:
[1] = system: Prevotella melaninogenica; test: Antimicrobial activity against beta lactamase-positive Prevotella melaninogenica isolated from intra-abdominal infection and pelvic inflammatory disease patients after 48 hrs by agar dilution method; assay type: functional
Summary of the method: (§1)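 CLSI agar dilution on brucella blood agar supplemented with laked sheep blood, hemin and vitamin K. Inocula of about 1 × 10^5 CFU/spot were applied by Steers replicator, and plates were incubated 48 h at 35°C in an anaerobic glove box. MIC was the concentration giving marked growth reduction versus the anaerobic control plate. QC strains were included each run, and β-lactamase was detected by Cefinase disk.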

Fusobacterium nucleatum [2] = test: Antimicrobial activity against beta lactamase-positive Fusobacterium nucleatum isolated from intra-abdominal infection and pelvic inflammatory disease patients after 48 hrs by time kill analysis; assay type: functional
Summary of the method: (§2)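 The MIC was read by inspecting macrodilution time-kill tubes. Vials held prereduced brucella broth with 5% laked horse blood cells, hemin 5 μg/ml and vitamin K1 1 μg/ml. Final inoculum was 10^6–10^7 CFU/ml, prepared inside the anaerobe chamber. Vials were incubated 48 h at 35°C in a shaking water bath.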

[3] = system: Bacteroides thetaiotaomicron; test: Bactericidal activity against beta lactamase-positive Bacteroides thetaiotaomicron isolated from intra-abdominal infection and pelvic inflammatory disease patients assessed as bacterial killing at MIC after 24 hrs by time kill analysis; assay type: functional
Summary of the method: (§3)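 Macrodilution time-kill in prereduced brucella broth with 5% laked horse blood, hemin 5 μg/ml and vitamin K1 1 μg/ml, at final inoculum 10^6–10^7 CFU/ml. […] Viable counts were taken at 6, 12, 24 and 48 h on plates incubated 48 h anaerobically. 99.9% kill was taken as bactericidal.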

[4] = system: Peptoniphilus asaccharolyticus; test: Antimicrobial activity against Peptoniphilus asaccharolyticus isolated from intra-abdominal infection and pelvic inflammatory disease patients after 48 hrs by agar dilution method; assay type: functional; summary of the method: as §1
Prevotella intermedia [5] = test: Bactericidal activity against beta lactamase-positive Prevotella intermedia isolated from intra-abdominal infection and pelvic inflammatory disease patients assessed as bacterial killing at MIC after 24 hrs by time kill analysis; assay type: functional
Summary of the method: (§4)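 Anaerobic macrodilution time-kill. Inoculum from brucella blood plates, prepared and diluted in prereduced brucella broth inside the anaerobe chamber. Final 10^6 to 10^7 CFU/ml in prereduced brucella broth with 5% laked horse blood cells, 5 μg/ml hemin and 1 μg/ml vitamin K1. […] Shaken at 35°C for 48 h. Viable counts taken at 6, 12, 24 and 48 h. 99.9% kill taken as bactericidal.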

[Clostridium] innocuum = Antimicrobial activity against Clostridium innocuum isolated from intra-abdominal infection and pelvic inflammatory disease patients after 48 hrs by agar dilution method; assay type: functional; summary of the method: as §1
Parvimonas micra = test: Antimicrobial activity against Micromonas micros isolated from intra-abdominal infection and pelvic inflammatory disease patients after 48 hrs by agar dilution method; assay type: functional; summary of the method: as §1
Clostridioides difficile [6] = test: Bactericidal activity against Clostridium difficile isolated from intra-abdominal infection and pelvic inflammatory disease patients assessed as bacterial killing at 2 times MIC after 48 hrs by time kill analysis; assay type: functional; summary of the method: as §3
[7] = system: Paraclostridium bifermentans; test: Antimicrobial activity against Clostridium bifermentans isolated from intra-abdominal infection and pelvic inflammatory disease patients after 48 hrs by agar dilution method; assay type: functional; summary of the method: as §1
Prevotella corporis = test: Antimicrobial activity against beta lactamase-positive Prevotella corporis isolated from intra-abdominal infection and pelvic inflammatory disease patients after 48 hrs by agar dilution method; assay type: functional; summary of the method: as §1
Phocaeicola vulgatus = test: Antimicrobial activity against beta lactamase-positive Bacteroides vulgatus isolated from intra-abdominal infection and pelvic inflammatory disease patients after 48 hrs by agar dilution method; assay type: functional; summary of the method: as §1
Clostridioides difficile [8] = test: Bactericidal activity against Clostridium difficile isolated from intra-abdominal infection and pelvic inflammatory disease patients assessed as bacterial killing at MIC after 24 hrs by time kill analysis; assay type: functional; summary of the method: as §3
Fusobacterium nucleatum [9] = test: Bactericidal activity against beta lactamase-positive Fusobacterium nucleatum isolated from intra-abdominal infection and pelvic inflammatory disease patients assessed as bacterial killing at MIC after 24 hrs by time kill analysis; assay type: functional; summary of the method: as §4
Clostridioides difficile [10] = test: Bactericidal activity against Clostridium difficile isolated from intra-abdominal infection and pelvic inflammatory disease patients assessed as 99.9% bacterial killing at 2 times MIC after 48 hrs by time kill analysis; assay type: functional, organism-based; summary of the method: as §3
Thomasclavelia ramosa = test: Antimicrobial activity against Clostridium ramosum isolated from intra-abdominal infection and pelvic inflammatory disease patients after 48 hrs by agar dilution method; assay type: functional; summary of the method: as §1
Prevotella intermedia [11] = test: Antimicrobial activity against beta lactamase-positive Prevotella intermedia isolated from intra-abdominal infection and pelvic inflammatory disease patients after 48 hrs by time kill analysis; assay type: functional; summary of the method: as §2
[12] = system: Enterocloster clostridioformis; test: Antimicrobial activity against Clostridium clostridioforme isolated from intra-abdominal infection and pelvic inflammatory disease patients after 48 hrs by agar dilution method; assay type: functional; summary of the method: as §1
[13] = system: Bacteroides thetaiotaomicron; test: Antimicrobial activity against beta lactamase-positive Bacteroides thetaiotaomicron isolated from intra-abdominal infection and pelvic inflammatory disease patients after 48 hrs by agar dilution method; assay type: functional; summary of the method: as §1
Porphyromonas gingivalis = test: Antimicrobial activity against Porphyromonas gingivalis isolated from intra-abdominal infection and pelvic inflammatory disease patients after 48 hrs by agar dilution method; assay type: functional; summary of the method: as §1
Finegoldia magna [14] = test: Antimicrobial activity against beta lactamase-positive Finegoldia magna isolated from intra-abdominal infection and pelvic inflammatory disease patients after 48 hrs by time kill analysis; assay type: functional; summary of the method: as §2
[15] = system: Bacteroides thetaiotaomicron; test: Bactericidal activity against beta lactamase-positive Bacteroides thetaiotaomicron isolated from intra-abdominal infection and pelvic inflammatory disease patients assessed as bacterial killing at 2 times MIC after 48 hrs by time kill analysis; assay type: functional; summary of the method: as §3
Prevotella nigrescens = test: Antimicrobial activity against beta lactamase-positive Prevotella nigrescens isolated from intra-abdominal infection and pelvic inflammatory disease patients after 48 hrs by agar dilution method; assay type: functional; summary of the method: as §1
Anaerococcus tetradius = test: Antimicrobial activity against Anaerococcus tetradius isolated from intra-abdominal infection and pelvic inflammatory disease patients after 48 hrs by agar dilution method; assay type: functional; summary of the method: as §1
Prevotella disiens = test: Antimicrobial activity against beta lactamase-positive Prevotella disiens isolated from intra-abdominal infection and pelvic inflammatory disease patients after 48 hrs by agar dilution method; assay type: functional; summary of the method: as §1
Anaerococcus prevotii = test: Antimicrobial activity against Anaerococcus prevotii isolated from intra-abdominal infection and pelvic inflammatory disease patients after 48 hrs by agar dilution method; assay type: functional; summary of the method: as §1
Fusobacterium varium = test: Antimicrobial activity against Fusobacterium varium isolated from intra-abdominal infection and pelvic inflammatory disease patients after 48 hrs by agar dilution method; assay type: functional; summary of the method: as §1
Bacteroides fragilis [16] = test: Bactericidal activity against beta lactamase-positive Bacteroides fragilis isolated from intra-abdominal infection and pelvic inflammatory disease patients assessed as bacterial killing at 2 times MIC after 48 hrs by time kill analysis; assay type: functional; summary of the method: as §3
Bacteroides fragilis [17] = test: Antimicrobial activity against beta lactamase-positive Bacteroides fragilis isolated from intra-abdominal infection and pelvic inflammatory disease patients after 48 hrs by agar dilution method; assay type: functional; summary of the method: as §1
[18] = system: Paeniclostridium sordellii; test: Antimicrobial activity against Clostridium sordellii isolated from intra-abdominal infection and pelvic inflammatory disease patients after 48 hrs by agar dilution method; assay type: functional; settings: Paraclostridium sordellii; summary of the method: as §1
Fusobacterium nucleatum [19] = test: Antimicrobial activity against beta lactamase-positive Fusobacterium nucleatum isolated from intra-abdominal infection and pelvic inflammatory disease patients after 48 hrs by agar dilution method; assay type: functional; summary of the method: as §1
Finegoldia magna [20] = test: Bactericidal activity against beta lactamase-positive Finegoldia magna isolated from intra-abdominal infection and pelvic inflammatory disease patients assessed as bacterial killing at 2 times MIC after 48 hrs by time kill analysis; assay type: functional; summary of the method: as §4

`C[C@@H](O)[C@H]1C(=O)N2C(C(=O)O)=C(S[C@@H]3CN[C@H](C(=O)N(C)C)C3)[C@H](C)[C@H]12` [MEROPENEM] showed an MIC50 [1] of 0.06 µg/mL (≈ 0.156 µM), an MIC (Fusobacterium nucleatum [2]) of 0.008 µg/mL (≈ 0.0209 µM) and an Activity [3] of 90%. It also gave an MIC [4] of at most 0.016 µg/mL, an MIC50 [4] of at most 0.016 µg/mL and an MIC90 [4] of 0.03 µg/mL (≈ 0.0782 µM). For the same molecule, the Activity (Prevotella intermedia [5]) was 90%, the MIC50 ([Clostridium] innocuum) was 2 µg/mL (≈ 5.22 µM) and the MIC (Parvimonas micra) was 0.03 µg/mL (≈ 0.0782 µM). It also gave an MIC50 (Parvimonas micra) of 0.03 µg/mL (≈ 0.0782 µM), an MIC90 (Parvimonas micra) of 0.25 µg/mL (≈ 0.652 µM) and an Activity (Clostridioides difficile [6]) of 99%. For the same molecule, the MIC [7] was 0.125 µg/mL (≈ 0.326 µM), the MIC50 (Prevotella corporis) was 0.03 µg/mL (≈ 0.0782 µM) and the MIC90 (Prevotella corporis) was 0.06 µg/mL (≈ 0.156 µM). For the same molecule, the MIC50 (Phocaeicola vulgatus) was 0.25 µg/mL (≈ 0.652 µM), the MIC90 (Phocaeicola vulgatus) was 1 µg/mL (≈ 2.61 µM) and the Activity (Clostridioides difficile [8]) was 90%. For the same molecule, the Activity (Fusobacterium nucleatum [9]) was 90%, the Activity (Clostridioides difficile [10]) was “inactive” and the MIC50 (Thomasclavelia ramosa) was 1 µg/mL (≈ 2.61 µM). The MIC (Prevotella intermedia [11]) was 0.03 µg/mL (≈ 0.0782 µM), the MIC [12] was 1 µg/mL (≈ 2.61 µM) and the MIC50 [13] was 0.25 µg/mL (≈ 0.652 µM). For the same molecule, the MIC90 [13] was 0.5 µg/mL (≈ 1.3 µM), the MIC (Porphyromonas gingivalis) was at most 0.016 µg/mL and the MIC (Finegoldia magna [14]) was 0.06 µg/mL (≈ 0.156 µM). For the same molecule, the Activity [15] was 99%, the MIC50 (Prevotella nigrescens) was 0.03 µg/mL (≈ 0.0782 µM) and the MIC90 (Prevotella nigrescens) was 0.06 µg/mL (≈ 0.156 µM). The MIC (Anaerococcus tetradius) was 0.03 µg/mL (≈ 0.0782 µM), the MIC50 (Anaerococcus tetradius) was 0.03 µg/mL (≈ 0.0782 µM) and the MIC (Prevotella disiens) was 0.03 µg/mL (≈ 0.0782 µM). It also gave an MIC50 (Prevotella disiens) of 0.03 µg/mL (≈ 0.0782 µM), an MIC90 (Prevotella disiens) of 0.125 µg/mL (≈ 0.326 µM) and an MIC (Anaerococcus prevotii) of at most 0.016 µg/mL. For the same molecule, the MIC50 (Fusobacterium varium) was 0.125 µg/mL (≈ 0.326 µM), the MIC90 (Fusobacterium varium) was 0.25 µg/mL (≈ 0.652 µM) and the Activity (Bacteroides fragilis [16]) was 99%. The MIC50 (Bacteroides fragilis [17]) was 0.125 µg/mL (≈ 0.326 µM), the MIC90 (Bacteroides fragilis [17]) was 1 µg/mL (≈ 2.61 µM) and the MIC [18] was 0.06 µg/mL (≈ 0.156 µM). The MIC (Fusobacterium nucleatum [19]) was at most 0.016 µg/mL, the MIC50 (Fusobacterium nucleatum [19]) was at most 0.016 µg/mL and the MIC90 (Fusobacterium nucleatum [19]) was 0.03 µg/mL (≈ 0.0782 µM). The Activity (Finegoldia magna [20]) was 99%.
